Usually IC50 stands for the concentration needed to halve the response being measured. A low value points to greater potency. One may read the EC50 as the concentration that produces a half-maximal response. One may read the CC50 as the concentration that lowers cell viability or growth by half. Usually half-life stands for the time in which the quantity being followed falls by half.

The values that follow come from ChEMBL document CHEMBL3112565, “Identification of small molecule sphingomyelin synthase inhibitors” (Eur J Med Chem, 2014).

Series [1] concerns the target T1, Phosphatidylcholine:ceramide cholinephosphotransferase 2 (Homo sapiens, UniProt Q8NHU3).
T1 sequence (Q8NHU3 whole entry): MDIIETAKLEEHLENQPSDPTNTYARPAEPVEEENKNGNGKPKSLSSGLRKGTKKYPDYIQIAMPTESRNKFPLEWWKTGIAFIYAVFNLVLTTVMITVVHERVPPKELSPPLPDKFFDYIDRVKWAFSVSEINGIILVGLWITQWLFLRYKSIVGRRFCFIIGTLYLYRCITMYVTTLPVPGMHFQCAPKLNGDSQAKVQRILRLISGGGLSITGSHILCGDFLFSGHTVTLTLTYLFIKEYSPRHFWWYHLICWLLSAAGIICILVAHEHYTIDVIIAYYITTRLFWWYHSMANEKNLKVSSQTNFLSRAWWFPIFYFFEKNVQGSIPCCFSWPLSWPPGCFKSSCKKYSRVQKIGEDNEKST
Put plainly: Inhibition of SMS2 (unknown origin) expressed in H5 insect cells using C6-NBD-Cer as substrate at 100 uM after 1 hr. Summed up: (§1)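 SMS2 came from homogenate of H5 insect cells overexpressing it, prepared at 50 mg pellet/mL in 0.25 M sucrose, 50 mM Tris-HCl pH 7.4, 1 mM EDTA and spun at 12,000 rpm for 10 min. The enzyme (2 µg total protein) was preincubated with inhibitor for 30 min at 37 °C in 10 mM HEPES pH 7.4, 3 mM MnCl2, 0.3% BSA. Reaction was started with 1.01 mM C6-NBD-Cer plus DMPC in DMSO and run 1 h at 37 °C. Product was quantified by HPLC as for SMS.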

The nature of series [2]: Inhibition of sphingomyelin synthase in ICR mouse liver homogenates using C6-NBD-Cer as substrate after 2 hrs. The format is tissue-based. The procedure, abridged:
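Enzyme was the 12,000 rpm supernatant of ICR mouse liver homogenized at 300 mg/mL in 0.25 M sucrose, 50 mM Tris-HCl pH 7.4, 1 mM EDTA; 2 µg protein per assay. Preincubated with inhibitor 30 min at 37 °C in 10 mM HEPES pH 7.4, 3 mM MnCl2, 0.3% BSA. C6-NBD-ceramide and DMPC were then added and the reaction ran 2 h at 37 °C before ethanol quench. C6-NBD-SM was measured by C18 HPLC with fluorescence detection (ex 475/em 525 nm). IC50 from five inhibitor concentrations, triplicate, log[inhibitor] vs response fit.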

For series [3], the target named is T1, Phosphatidylcholine:ceramide cholinephosphotransferase 2. Put plainly: Inhibition of SMS2 (unknown origin) expressed in H5 insect cells using C6-NBD-Cer as substrate after 1 hr. Summed up: as §1
Series [4] is described as follows: Inhibition of sphingomyelin synthase (unknown origin) by cell based assay. The settings on record: Homo sapiens.
The nature of series [5]: Inhibition of sphingomyelin synthase (unknown origin). Set-up: species or system Homo sapiens.
Series [6] concerns the target Sphingomyelin synthase (Mus musculus). Put plainly: Inhibition of SMS in ICR mouse liver homogenate using C6-NBD-Cer as substrate after 2 hrs.
Series [7] in a line: Cytotoxicity against human HuH7 cells assessed as cell viability after 17 hrs by MTT assay. The format is cell-based, Huh-7. Summed up:
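Huh-7 cells exposed to a range of concentrations for 17 h, then viability read by MTT. CC50 is the concentration giving 50% inhibition relative to vehicle (0.25% DMSO). Quintuplicate samples; mean of at least two independent tests.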
In general terms: Tetrazolium assays rely on reduction of a dye to a coloured formazan, in cell work by metabolically active cells.

For series [8], the system named is Mus musculus. Put plainly: Inhibition of sphingomyelin synthase in ICR mouse assessed as increase of ceramide level in plasma at 6 mg/kg, ip after 2 hrs. It is filed as functional, organism-based. Set-up: dose 6 mg/kg. The procedure, abridged: (§2)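 Female ICR mice (about 25 g), n=5 per group, received 150 µg (6 mg/kg) in 15 µL DMSO plus 185 µL PBS pH 7.4, given i.v. or i.p.; controls got vehicle i.v. Blood was taken from the eye after 2 h and frozen in liquid nitrogen. Plasma ceramide and sphingomyelin were measured by mass spectrometry. Groups compared by Student's t-test.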

Series [9] concerns Mus musculus. Put plainly: Inhibition of sphingomyelin synthase in ICR mouse assessed as decrease of sphingomyelin level in plasma at 6 mg/kg, ip after 2 hrs. The format is functional, organism-based. Also noted: dose 6 mg/kg. The procedure, abridged:
as §2

The test system of series [10] is Mus musculus. Briefly: Inhibition of sphingomyelin synthase in ICR mouse assessed as decrease of sphingomyelin level in plasma at 6 mg/kg, iv after 2 hrs. The format is functional, organism-based. Also noted: dose 6 mg/kg. Summed up:
as §2

Series [11] deals with Mus musculus. Briefly: Inhibition of sphingomyelin synthase in ICR mouse assessed as increase of ceramide level in plasma at 6 mg/kg, iv after 2 hrs. It is filed as functional, organism-based. Also noted: dose 6 mg/kg. The procedure, abridged: as §2
Series [12] can be described thus: Half life in saline solution at 24 degC. It is filed as ADME.

Active and inactive are the calls of the source. No cut-off for these calls is given here.

For the compound `N#CC(Nc1ccccc1)c1ccc(OCc2ccccc2)cc1` (centres undefined), the IC50 entry in series [1] was “Not Active”.

Turning to `N#CC(Nc1ccccc1Cl)c1ccccc1OCc1ccccc1` (centres undefined), the IC50 amounted to 90.8 µM in series [2] and 15.8 µM in series [3].

Consider `COc1cccc(NC(C#N)c2ccccc2OCc2ccccc2)c1` (centres undefined), for which the concentration for half-maximal inhibition (IC50) result in series [1] is recorded as “Not Active”.

In series [3], `NC(=O)C(Nc1ccccc1)c1ccccc1OCc1ccccc1` (centres undefined) returned an IC50 of 135 µM.

As for `N#CC(Nc1ccccc1O)c1ccccc1OCc1ccccc1` (centres undefined), 19 µM corresponded to half-maximal inhibition in [3] (IC50).

With `S=C(S)OC1CC2CC1C1CCCC21` (centres undefined), the IC50 in [2] came to 402 µM; in [3] it was 224 µM; in [5], 375 µM. This compound yielded an EC50 in series [4] of 90 µM.

The compound `Cc1ccc(NC(C#N)c2ccccc2OCc2ccccc2)cc1` (centres undefined) showed a concentration for half-maximal inhibition (IC50) in series [3] of 20.8 µM.

`N#CC1c2ccccc2OC(c2ccccc2O)N1c1ccccc1` (centres undefined) yielded an IC50 in [6] of 75 µM.

With `N#CC(Nc1cccnc1)c1ccccc1OCc1ccccc1` (centres undefined), the IC50 in [3] is 35 µM.

As to `N#CC(Nc1ccc(O)cc1)c1ccccc1OCc1ccccc1` (centres undefined), the IC50 in [3] is 24.4 µM.

On to `COc1ccccc1NC(C#N)c1ccccc1OCc1ccccc1` (centres undefined), for which the IC50 amounted to 35.8 µM in series [2] and 12.4 µM in [3].

For `N#CC(Nc1ccc(Cl)cc1)c1ccccc1OCc1ccccc1` (centres undefined), the IC50 stood at 93.9 µM in series [2] and 22.5 µM in series [3].

Consider `N#CC(NCc1ccco1)c1ccccc1OCc1ccccc1` (centres undefined), for which 71 µM corresponded to half-maximal inhibition in series [3] (IC50).

The compound `N#Cc1ccccc1NC(C#N)c1ccccc1OCc1ccccc1` (centres undefined) yielded an IC50 in series [3] of 20.3 µM.

`N#CC(Nc1ccccc1)c1cccc(OCc2ccccc2)c1` (centres undefined) registered an IC50 in series [3] of 50.7 µM.

In the case of `Cc1ccccc1NC(C#N)c1ccccc1OCc1ccccc1` (centres undefined), in series [3], half-maximal inhibition (IC50) was put at 67.2 µM.

On to `N#CC(Nc1ccccc1)c1ccccc1OCc1ccccc1` (centres undefined), for which, in [7], the CC50 at 17 h turned out to be 245 µM. Further, the values for the IC50 in [2] and in series [3] were 24.5 µM and 13.5 µM, respectively. In addition, the inhibition result in the series on Mus musculus [8], in the series on Mus musculus [9], in the series with Mus musculus [10] and with Mus musculus [11] was “Active” throughout.

For the compound `Cc1cccc(C)c1NC(C#N)c1ccccc1OCc1ccccc1` (centres undefined), the IC50 in [3] worked out at 31.5 µM.

For the compound `c1ccc(COc2ccccc2CNc2ccccc2)cc1`, the IC50 result in series [1] is on record as “Not Active”.

For the compound `N#CC(Nc1ccc(C(N)=O)cc1)c1ccccc1OCc1ccccc1` (centres undefined), the IC50 came to 196 µM in series [2] and 80.5 µM in [3].

As for `COc1ccc(NC(C#N)c2ccccc2OCc2ccccc2)cc1` (centres undefined), inhibition in series [3] was half-maximal at 48.1 µM (IC50).

As to `O=C(C(c1ccccc1)c1ccccc1)N1CCN(CC(O)COc2cccc3ncccc23)CC1` (centres undefined), in series [5], the IC50 is above 500 µM.

On to `c1ccc(COc2ccccc2C(Nc2ccccc2)c2nnn[nH]2)cc1` (centres undefined), for which the IC50 entry in series [1] was “Not Active”.

As to `N#CC(Nc1ccccc1[N+](=O)[O-])c1ccccc1OCc1ccccc1` (centres undefined), in series [3], half-maximal inhibition (IC50) required 27.4 µM.

In turn, `S=C(OC1CC2CC1C1CCCC21)[S][K]` (centres undefined) showed a half-life in series [12] of 19.5 min.

In the case of `N#CC(Nc1ccccc1)c1ccccc1` (centres undefined), the IC50 entry in series [1] was “Not Active”.
